CaV13 FRET inh: Disruptors of the CACNA1D IQ motif to Ca2+-dependent inactivation inhibitor domain association, primary screening, Förster resonance energy transfer in intact living …; HEK cells, CFP/YFP FRET ICDI-IQ, plate reader, 10 min; percent FRET-ratio fall versus neutral wells; inhibition, % at 12.3 µM; 0.098% of 340,000 active; AID 743397;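 active = mean replicate inhibition of at least 30% and at least 1% of replicates passing that level; inconclusive = only one of the two criteria is met; inactive = neither criterion is met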;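 also: 0% = median of the neutral control wells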
PvdQ acylase: P. aeruginosa PvdQ acylase inhibitors, primary screen, biochemical, fluorescence, plate reader and imaging, single point. PvdQ acylase [Pseudomonas aeruginosa LESB58]. purified PvdQ acylase. inhibition, % at 10 µM. 0.063% of 340,000 active; in the data active = inhibition above about 30%, passing the limit was not always enough; inconclusive = no clear call, values can overlap the other calls;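 also: 0% = vehicle neutral wells and 100% = reference inhibitor wells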
Glyco luc inh: increase of ERlucT glycosylation luciferase signal, primary screen, N-linked glycosylation inhibitor project, D54 ERlucT cells, luminescence, set 2; D54 ERlucT glycosylation luciferase reporter, 24 h; percent of 100 nM tunicamycin response; reporter increase, % at 12.5 µM; 0.23% of 360,000 active; AID 588692, 2011;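 active = mean luciferase reporter signal, scaled so untreated is 0 and the glycosylation-blocking control 100, at or above a set limit in every replicate; inconclusive = mean reaches the limit but not every replicate does; inactive = mean below the limit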;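 also: luciferase carries N-glycosylation sites so blocking glycosylation raises the light; 0% = median of neutral control wells and 100% = median of 100 nM tunicamycin wells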
HSF1 activator: HSF-1 activators, primary screen, NIH3T3-HGL cells, MG132 stress, luminescence, single point | activation, % at 9 µM | NIH3T3-HGL HSF-1 luciferase reporter, 8 h; 100% = twice DMSO control signal | AID 504408, 2011 | 1.7% of 300,000 active;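 active = mean replicate activation of at least 50% with a set share of replicates each reaching 50%; inconclusive = only one of those two conditions met; inactive = mean below 50% and too few replicates reaching it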;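 also: 0% = median of the neutral control wells and 100% = twice that signal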
PfHsp90 set2: growth inhibition of PfHsp90-expressing yeast, primary screen, antimalarial PfHsp90 inhibitor project, S. cerevisiae, BacTiter-Glo luminescence, single point, set 2. 0.32% of 310,000 active. BacTiter-Glo ATP, 48 h; yeast lacking PDR1 and PDR3 efflux regulators. inhibition, % at 9.4 µM. AID 504621, 2011;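 active = every replicate shows inhibition above about 80%, whatever the replicate mean, limit read from the data; inconclusive = mean inhibition reaches the set limit but some replicate falls short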;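 also: 0% = DMSO neutral controls and 100% = 20 µM radicicol positive controls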
T cruzi repl: inhibitors of intracellular T. cruzi growth, primary screen, luminescence, NIH3T3 host cells; T. cruzi beta-gal in NIH3T3, 90 h; inhibition, % (concentration not given with the values); 1.4% of 300,000 active; AID 1885, 2009;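 active = mean inhibition across valid replicates above about 55%, limit read from the data; inconclusive = mean below that limit but half or more replicates reach it; inactive = mean below it, under half of replicates reach it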;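 also: signal also drops with host cell toxicity which is not excluded here; 0% = plate median of DMSO wells and 100% = zero luminescence signal; higher percent means less beta-gal luminescence so fewer parasites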
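Incubation – ≥90 h infection period, 3 h prior cell attachment · System – NIH/3T3 fibroblasts plus reporter T. cruzi · Doses – compound pinned at 50 nL/well, DMSO · Read-out basis – percent inhibition of parasite-derived β-gal signal · Signal – luminescent β-galactosidase signal after 60 min lysis · Also added – 5000 T. cruzi trypomastigotes/well · Medium – Low-serum DMEM with 2% FBS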
An asterisk follows results filed as active; ? = inconclusive; · = no result shown. The list is not random: actives were taken first. Their share in the collection is about 3%.

SMILES	CaV13 FRET inh	PvdQ acylase	Glyco luc inh	HSF1 activator	PfHsp90 set2	T cruzi repl
COc1ccccc1-c1nc(-c2ccc(Br)cc2)no1	-8	-7	-4	55*	-17	9
CCOC(=O)c1c(C)[nH]c(C)c1C(=O)CSc1nnc(-c2ccc(OC(F)F)cc2)o1	-5	-18	-4	-8	2	9
O=C(C(=O)N1CCN(C(=O)Cc2ccccc2)CC1)c1cccc(C(F)(F)F)c1	-11	·	·	·	·	·
Cc1cc2cc(C=C(C#N)C#N)c(Cl)nc2cc1C	-50	-2	38*	-10	12	2
COc1ccc(CCN(C)Cc2c(O)ccc3cc(Br)ccc23)cc1OC	-18	-6	3	204*	21	14
NS(=O)(=O)c1cccc(NC(=O)CSc2nc3ccccc3c(=O)n2CC2CCCO2)c1 (stereo not given)	-6	-16	0	·	-21	·
CC(=O)Nc1ccc(S(=O)(=O)Nc2nc3ccccc3nc2Nc2ccc3ccccc3c2)cc1	-9	4	0	106*	2	-11
FC(F)(F)c1cc(-c2ccc(Cl)cc2)nc(NCc2cccnc2)n1	-7	-10	8	17	4	70*
Cc1cc(NC(=O)C23CC4CC(C2)CC(n2cnc([N+](=O)[O-])n2)(C4)C3)no1	-4	3	4	2	·	55*
COc1cc(C(=O)Nc2nc(-c3ccc(C)cc3)cs2)ccc1OCC(=O)N1CCOCC1	-6	-5	2	-4	0	55*
Clc1ccc(-c2csc(Nc3ccccc3)[n+]2Cc2ccco2)c(Cl)c1	-5	-12	-4	92*	12	45
CN(C)c1ccc(NC(=O)Nc2csc3ccccc23)cc1	-18	-8	-2	-48	-1	30
COc1ccccc1-n1c(Cc2cccc3ccccc23)nnc1SCC(=O)O	-4	·	·	·	·	·
COC(=O)Cc1nnn2c1CC(OC)c1cc(Br)ccc1-2 (stereo not given)	-4	·	·	·	·	·
CCCCc1c(-c2ccccc2OC)ncn1Cc1ccc(C(C)(C)C)cc1	-5	·	·	·	·	·
CC(C)(C)c1ccc(C(=O)Nc2ccc(F)cc2)s1	-19	-2	-13	78*	9	15
CCOC(=O)C1CCN(c2ccc([N+](=O)[O-])cc2)CC1	-16	37*	1	21	-11	-18
COC(=O)c1sc(N)nc1CCNC(=O)OC(C)(C)C	-14	·	·	·	·	·
Cc1c(O)ccc(/C=N/Nc2nc(-c3cccnc3)nc3ccccc23)c1O	-2	1	-11	-14	-18	56*
CC(C)C[C@H]1CN(CCCC[C@H]2CNC(=O)C(=O)N2Cc2ccccc2)C(=O)C(=O)N1CCC1CCCCC1	-3	·	·	·	·	·
COCc1cc(N2CCNC[C@@H]2C)ccc1N1CCN(Cc2ccccc2)[C@@H](C)C1	-8	·	·	·	·	·
Cc1ccc(NC(=O)c2cccc(S(=O)(=O)N3CCc4ccccc4C3)c2)nc1	-4	2	-4	-2	27	16
O=c1c2ccccc2nnn1CSc1ncnc2ccccc12	1	-20	2	112*	·	-4
CCSC1=NC2(CCCCC2)Nc2sc3c(c21)CCCC3	·	8	-1	47	-8	56*
COc1ccc(N(/N=C2\Sc3ccccc3C2=O)C(C)=O)cc1	-6	6	-8	60*	-11	-16
SMILES	CaV13 FRET inh	PvdQ acylase	Glyco luc inh	HSF1 activator	PfHsp90 set2	T cruzi repl
COc1cccc(N2C(=O)CC(NNc3nc4ccccc4s3)C2=O)c1 (stereo not given)	-4	-16	-1	69*	-25	-9
Cc1noc(C)c1-c1ccc(C(=O)NCc2cccs2)c2occc12	-5	·	13	·	·	·
COC(=O)C(C)Sc1ncnc2c1nnn2-c1ccc(F)cc1 (stereo not given)	-6	-2	-5	126*	9	-23
O=C(CC(c1ccco1)S(=O)(=O)c1ccccc1)c1ccc(F)cc1 (stereo not given)	-4	-6	4	220*	-26	50
COc1cc(/C=N/NC(=O)Cc2cccs2)c([N+](=O)[O-])cc1OC	-15	-14	0	-3	-8	-4
CC(=O)N1N=C(c2ccc(C)cc2)CC1c1ccc2c(c1)OCO2 (stereo not given)	-15	-15	-1	43	-8	0
COc1ccc(O)c(C(=O)c2cc(C(=O)NCCc3ccccc3)c(=O)n(CCc3ccccc3)c2)c1	-6	-2	-10	6	1	53
CC(=O)c1cc2c(cc1NC(=O)CSc1nc3ccccc3o1)OCO2	-5	0	0	86*	-21	13
COc1cccc(OCCCn2cc(/C=C3/C(=N)N4C=C(C)SC4=NC3=O)c3ccccc32)c1	-32	-8	-2	21	-1	57*
CC(=O)c1sc(Nc2nc3ccc(F)cc3s2)nc1C	·	-14	·	82*	26	-26
NC(=O)CC(NC(=O)Cc1ccc(Br)cc1)c1ccc(NCC2CC2)c([N+](=O)[O-])c1 (stereo not given)	-5	-25	45*	-3	2	6
COc1cc(/C=N/NC(=O)Cn2nc([N+](=O)[O-])cc2C)cc(Br)c1OCc1ccccc1	-1	-13	2	40	1	28
COc1ccc(Oc2cccc3c2S(=O)(=O)N(C2CC2)C[C@@H](COCc2ccccc2)O3)cc1	-7	·	·	·	·	·
C[C@@H]1CN([C@H](C)CO)C(=O)CCCn2nncc2CO[C@H]1CN(C)Cc1ccc2c(c1)OCCO2	-4	·	2	·	·	·
CN(C)CC(C)(C)CN=Cc1c(O)[nH]c2ccccc12	-4	-3	-1	22	-13	61*
O=C(OC1CCOC1=O)c1ccc(N2CCCC2)c([N+](=O)[O-])c1 (stereo not given)	-5	-10	5	0	·	-15
CC1CCCN(C(=S)Nc2ccc(F)cc2)C1 (stereo not given)	-5	-5	0	38	-4	-19
COc1ccc2c(c1)C(=O)N1[C@H]3c4cc(OC)ccc4OC[C@@H]3[C@H](c3ccccc3)[C@]1(C)C(=O)N2	-3	-23	62*	·	-36	·
Cc1ccc(-c2cc(NC(=O)CCl)n(-c3ccccc3)n2)cc1	-2	-9	21	65*	-25	4
COc1ccccc1CNC(=O)Nc1nc(C(N)Cc2ccc(Cl)cc2)cs1 (stereo not given)	-10	·	-6	·	·	·
N=c1c(C(=O)NCc2ccc(F)cc2)cc2c(=O)n3ccccc3nc2n1Cc1cccnc1	15	8	-1	-4	·	70*
CCN(CC)CCOc1c(Br)ccc2c1sc1nc3n(c(=O)c12)CCC3	-2	-5	67*	11	19	21
